Bioassay records: PubChem BioAssay, several laboratories
A selection: hits, their analogues and other compounds. The true share with any hit is near 2.5%.
NPY-Y1 antag: blocks the human neuropeptide Y Y1 receptor. P25929. HEK293-CNG Y1 cells, membrane potential fluorescence; NPY at EC95, then isoproterenol. inhibition, % at 3.6 µM. 200,000 compounds, 1% hits. AID 1040;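 active means inhibition above the campaign mean inhibition of all tested compounds plus 3 SD, cut at about 20% in these data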;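 further: 0% = DMSO wells given NPY plus isoproterenol and 100% = isoproterenol alone without NPY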
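Material: HEK293 cells with Y1 receptor plus CNG channel; times: compound incubation 1 h at room temperature, readout 45 min post-stimulation; signal: fluorescence, membrane potential probe; read-out basis: fluorescence ratio normalized to % inhibition between controls; benchmarks: full-block control isoproterenol-only wells, zero-block control NPY plus isoproterenol wells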
NPY-Y1 PAM-ag: human NPY-Y1 potentiation or agonism, primary screen; activation, % at 3.6 µM; 220,000 compounds, 0.37% hits; NPY-Y1 expressing cells, potentiator/agonist activation; P25929; AID 1304; in the data active means activation above about 33%, passing the limit was not always enough;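 further: cells stimulated with NPY at EC10 then isoproterenol at EC100; 0% = low agonist plus stimulus and 100% = saturating agonist plus stimulus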
Ins promoter up: MIN6 insulin promoter up-regulation. z-score at 5 µM. 190,000 compounds, 0.3% hits. AID 1625. MIN6 insulin promoter-GFP reporter, high-content imaging; active compounds read high;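 active means z-score above 3 at 5 µM with at least 500 cells counted in the well; inconclusive means wells under 500 cells, flagged as cytotoxic or low count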
Insulin prom inh: TRM-6 insulin promoter activity inhibition; 130,000 compounds, 0.9% hits; TRM-6 cells, insulin promoter-eGFP reporter, imaging; reporter expression induced with tamoxifen; inhibition, % at 2 µM;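 active means inhibition above the mean plus 3 SD, with well images judged a real hit on visual review, cut at about 60% in these data, passing the limit was not always enough; inconclusive means inhibition over the cutoff but images rejected on review; inactive means inhibition not above the cutoff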
NPY Y2 blocker: antagonists of human neuropeptide Y receptor Y2; P49146; NPY-Y2 expressing cells, antagonist mode; inhibition, % at 2.7 µM; 140,000 compounds, 0.99% hits; AID 793; in the data active means inhibition above about 17%;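 further: 0% = vehicle with agonist challenge and 100% = reference antagonist with challenge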
Target sequence (P49146 whole entry, looked up): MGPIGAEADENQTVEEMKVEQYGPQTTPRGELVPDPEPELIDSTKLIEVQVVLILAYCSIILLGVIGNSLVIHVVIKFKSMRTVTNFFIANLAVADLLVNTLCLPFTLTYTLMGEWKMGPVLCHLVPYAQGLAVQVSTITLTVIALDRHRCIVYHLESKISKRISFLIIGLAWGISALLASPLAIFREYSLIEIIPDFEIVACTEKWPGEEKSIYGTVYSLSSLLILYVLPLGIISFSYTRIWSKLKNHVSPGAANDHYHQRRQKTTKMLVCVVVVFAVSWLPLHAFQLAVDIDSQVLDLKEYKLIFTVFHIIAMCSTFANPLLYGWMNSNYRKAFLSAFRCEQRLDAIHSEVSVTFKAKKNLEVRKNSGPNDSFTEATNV
NPY-Y2 PAM-ag: potentiates or activates human NPY-Y2 receptor; cells expressing NPY-Y2, potentiator/agonist read-out; AID 1359; P49146; 220,000 compounds, 0.45% hits; activation, % at 3.6 µM; in the data active means activation above about 27%;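 further: cells stimulated with NPY near EC25 plus isoproterenol at EC100; 0% = vehicle plus submaximal agonist and 100% = vehicle plus saturating agonist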
* hit, by the source's call; ? = inconclusive; · = no result given.

SMILES	NPY-Y1 antag	NPY-Y1 PAM-ag	Ins promoter up	Insulin prom inh	NPY Y2 blocker	NPY-Y2 PAM-ag
Cc1nn(-c2cc(N3CCCCCC3)ccc2[N+](=O)[O-])c(=O)c2ccccc12	-13	85*	0.65	26	1	41*
Cc1ccc2c(c1)nc(-n1nc(C)cc1C)c1nnnn12	2	6	0.26	21	·	-11
CCOC(=O)c1cc(-c2ccc(OC)cc2F)nc2c1c(C)nn2CCC#N	26*	14	-1.7	14	20*	0
Cc1nc(Nc2ccc(O)cc2)c2c3c(sc2n1)CCCC3	·	11	-0.48	·	·	4
CCOC(=O)c1cc(-c2ccco2)nc2c1c(C)nn2CCC#N	10	-6	-0.53	14	10	-17
CC(C(=O)NCc1ccccn1)c1ccc([N+](=O)[O-])cc1 (configuration not stated)	11	-10	0.03	65	·	-3
S=C(Nc1ccccc1)N1CCN(c2ccc(N3CCOCC3)nn2)CC1	-4	16	-0.4	75*	·	-5
O=C(NCc1ccc2c(c1)OCO2)c1cc(-c2ccccc2)on1	0	-36	0.48	48	8	5
COc1ccc(OCCNC(=O)CSc2ccc(C(F)(F)F)cc2[N+](=O)[O-])cc1	6	-4	0.34	-12	3	1
COc1ccc2nc(/N=C(\N)NC(=O)C(C)(C)C)nc(C)c2c1	4	-21	·	11	9	-22
COC(=O)CNC(c1ccccc1)c1cc(Br)ccc1NC(=O)CNC(=O)OCc1ccccc1 (configuration not stated)	25*	1	0.71	14	29*	-5
CCOC(=O)C(=O)N1CCC(C(=O)OCC)CC1	·	17	0.45	·	·	-6
Cc1ccc(C(=O)N/C(=C\c2ccc(-c3ccc(Cl)cc3)o2)C(=O)NCCCN(C)C)cc1	21*	-14	-0.13	·	·	-2
COc1ccc(OCC(=O)N2CCN(c3cccc(C(F)(F)F)c3)CC2)cc1	2	72*	-0.02	·	10	100*
Cn1cc([N+](=O)[O-])c(C(=O)N/N=C\c2c[nH]c3ccccc23)n1	1	4	0.01	·	·	12
COc1ccc(Br)c(C(=O)N2CCN(S(=O)(=O)c3cccs3)CC2)c1	·	25	-0.07	·	·	-3
CCOC(=O)CC(NC(=O)Cc1ccccc1)c1ccccc1Cl (configuration not stated)	6	-24	·	-56	2	4
CC(C)NC(=O)c1onc(CSc2ccc(F)cc2)c1C(=O)O	12	-23	0.65	89*	4	-36
Cc1nc(C)c(CC(=O)N2CCc3c([nH]c4ccccc34)C2c2ccccn2)s1 (configuration not stated)	-2	-1	-0.72	·	·	-4
CCCCN(CCCC)CC(O)CN(c1cc([N+](=O)[O-])ccc1OC)S(=O)(=O)c1ccccc1 (configuration not stated)	23*	-28	-0.64	·	20*	-4
Cc1ccc2nc(-c3sc4nc(C)cc(C)c4c3N)[nH]c2c1	2	-27	·	44	1	-18
CCOC(=O)N1CCC2(CC1)NCCc1c2[nH]c2ccccc12	·	3	-0.13	·	·	-21
CC(CCc1ccccc1)NC(=O)/C=C/c1ccc(Cl)cc1 (configuration not stated)	32*	-47	1.5	5	21*	-21
CCCOc1ccc2oc(=O)c3c(c2c1)CCCN3C(=O)CN1CCN(C(=O)c2ccco2)CC1	-2	-5	0.64	28	0	0
CCOc1ccccc1N=c1oc2cc(O)ccc2cc1C(=O)NCC1CCCO1 (configuration not stated)	36*	-45	-1.1	26	25*	-12
SMILES	NPY-Y1 antag	NPY-Y1 PAM-ag	Ins promoter up	Insulin prom inh	NPY Y2 blocker	NPY-Y2 PAM-ag
CCOc1ncccc1C(=O)OC(C)C(=O)NC(=O)NC1CCCCC1 (configuration not stated)	0	-7	-0.98	·	·	-8
CCS(=O)(=O)c1ccc2oc(SCC(=O)NC34CC5CC(CC(C5)C3)C4)nc2c1	3	-22	·	-33	2	2
CCCCNC(=O)c1onc(CSc2cc(C)cc(C)c2)c1C(=O)O	13	-29	-0.9	57	14	-39
O=C(NC(=S)Nc1ccc(S(=O)(=O)Nc2nccs2)cc1)c1cccc(F)c1	0	13	0.46	74*	1	-2
CCS(=O)(=O)Nc1ccc2[nH]c(=O)[nH]c2c1	1	-3	1.4	·	·	-10
COc1ccccc1NS(=O)(=O)c1cc([N+](=O)[O-])ccc1N/N=C/c1c[nH]c2ccccc12	-4	39*	·	-264	-5	34*
COc1ccc([N+](=O)[O-])cc1N(CC(=O)NCCSc1ccc(C)cc1)S(C)(=O)=O	-4	13	-0.56	·	·	2
OCCNCc1cc(Br)ccc1OCc1ccc(F)cc1	6	-33	-2.1	·	·	-13
c1ccc(CN(Cc2ccccc2)c2nn[nH]n2)cc1	4	-16	-0.11	15	·	-5
O=C(c1ccc(Br)s1)N1CCCC1	0	-10	-0.39	70*	1	13
CN(C)CCNC(=S)NC1CCCCC1	7	1	0.89	·	·	-20
COC(=O)NNC(=S)Nc1ccc(Br)cc1	4	-7	0.53	·	·	-6
Cc1cc(C)c(O)c(-c2cc(C(=O)Nc3c(C)n(C)n(-c4ccccc4)c3=O)[nH]n2)c1	·	1	0.34	·	·	-5
CCC(CC)C1C(C#N)=C(N)Oc2n[nH]c(-c3ccccc3)c21 (configuration not stated)	-16	49*	0.77	·	0	38*
C(=C1/CCCC2=C1Nc1ncnn1C2c1ccccc1)/c1ccccc1 (configuration not stated)	3	13	0.11	73*	3	10
CCOC(=O)c1c(NC(=O)CN(CC)CC)sc2c1CCN(C(=O)OCC)C2	23*	-26	-2	·	30*	-4
Cc1ccc(NCc2ccc(O)c3ncccc23)cc1C	6	7	0.09	79*	·	3
Cc1noc(C)c1CSc1nnc(C)c(=O)[nH]1	8	-2	0.25	78*	-1	-6
Cc1cccc(NC(=O)c2cc(-c3ccc(C)s3)nc3ccccc23)n1	28*	-117	0.55	-23	23*	-87
COc1nc(OC)nc(N2CCC(C(=O)NCc3cccs3)CC2)n1	-4	-11	3.5*	-5	1	0
CCc1ccc(-c2cn3c(n2)SCC3)cc1	-3	-3	-0.42	83*	·	-8
CC(C)OP(=O)(c1ccc(N(C)C)cc1)C(O)c1c(Cl)cccc1Cl (configuration not stated)	1	-4	-1.7	·	8	1
c1ccc(-c2csc3ncnc(NCCN4CCOCC4)c23)cc1	-5	1	·	81*	3	1
O=C(N/N=C/C=C\c1ccco1)c1cccnc1	0	-12	0.6	-16	0	-8
O=C1c2ccccc2C(=O)N1CCCCCc1nc(-c2ccccc2)no1	22*	-19	0.3	5	12	-5
c1csc(-c2cn3ccc4ccccc4c3n2)c1	2	-9	1.3	86*	·	-17
COC(=O)[C@@H](NC(=O)Nc1cccc(OC)c1)C(C)C	5	8	3*	57	1	-3
CCS(=O)(=O)c1ccc2oc(SCC(=O)NC3CCCC(C)C3C)nc2c1 (configuration not stated)	5	-9	4.3*	-93	4	1
